CSC inhib – cancer stem cell viability inhibitors, primary screen, luminescence; AID 2717, 2010; 300,000 tested, 1.1% active; inhibition, % at 7.5 µM; cancer stem cell-like cells viability; in the data active = inhibition above about 75%; tested in HMLE shEcad cells
UPR CHOP act – activators of apoptotic CHOP UPR arm, primary screen, cell-based, CHO-CHOP luciferase reporter, luminescence, uHTS | activation, % at 10 µM | 330,000 tested, 0.34% active | AID 449763, 2010 | UPR activation; percent of tunicamycin response over DMSO baseline;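 active = at 10 µM dose, activation of 40% or more, normalized to positive control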
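System: CHO-CHOP luciferase reporter cell line; amount: 500 cells/well; buffer or medium: F12 medium containing 10% fetal bovine serum; incubation: 6 h compound exposure at 37 °C after overnight seeding; measured by: luciferase luminescence after 10 min with Steady-Glo reagent; evaluation: % reporter activation, DMSO baseline versus tunicamycin full activation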
T cruzi repl – inhibitors of intracellular T. cruzi growth, primary screen, luminescence, NIH3T3 host cells; inhibition, % (no concentration beside the values); 300,000 tested, 1.4% active; T. cruzi beta-gal in NIH3T3, 90 h;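 active = mean inhibition across valid replicates above about 55%, limit read from the data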;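 note: signal also drops with host cell toxicity which is not excluded here; higher percent means less beta-gal luminescence so fewer parasites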
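Assay system: NIH/3T3 fibroblasts plus reporter T. cruzi. Amount: NIH/3T3 cells, 5,000 per well. Buffer or medium: DMEM, 2% fetal bovine serum. Doses: compound pinned at 50 nL/well, DMSO. Schedule: ≥90 h infection period, 3 h prior cell attachment. Signal: luminescent β-galactosidase signal after 60 min lysis. Read-out: parasite load inhibition, %.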
Mdm2 MdmX PPI – inhibitors of human Mdm2-MdmX association, primary screen, cell-based, luminescence, split luciferase, SaOS-2, uHTS. SaOS-2 split-luciferase Mdm2/MdmX complementation. inhibition, % at 8 µM. 330,000 tested, 3% active. AID 485346, 2010;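 active = inhibition of at least 50% at 8 µM in the primary screen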
Target sequence (O15151 whole entry, looked up): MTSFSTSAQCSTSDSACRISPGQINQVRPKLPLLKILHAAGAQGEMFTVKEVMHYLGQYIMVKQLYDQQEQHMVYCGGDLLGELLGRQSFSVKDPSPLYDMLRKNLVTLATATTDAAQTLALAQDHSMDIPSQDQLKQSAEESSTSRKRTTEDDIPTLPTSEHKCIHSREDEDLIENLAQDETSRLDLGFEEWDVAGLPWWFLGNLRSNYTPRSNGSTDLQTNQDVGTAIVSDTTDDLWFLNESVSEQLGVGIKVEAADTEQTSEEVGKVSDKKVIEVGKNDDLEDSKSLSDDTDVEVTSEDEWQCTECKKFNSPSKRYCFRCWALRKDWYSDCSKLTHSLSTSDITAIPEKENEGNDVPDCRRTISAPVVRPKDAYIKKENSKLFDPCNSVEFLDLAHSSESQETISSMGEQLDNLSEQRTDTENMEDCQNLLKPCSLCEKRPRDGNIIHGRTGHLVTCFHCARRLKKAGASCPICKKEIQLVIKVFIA
Target sequence (Q00987 whole entry, looked up): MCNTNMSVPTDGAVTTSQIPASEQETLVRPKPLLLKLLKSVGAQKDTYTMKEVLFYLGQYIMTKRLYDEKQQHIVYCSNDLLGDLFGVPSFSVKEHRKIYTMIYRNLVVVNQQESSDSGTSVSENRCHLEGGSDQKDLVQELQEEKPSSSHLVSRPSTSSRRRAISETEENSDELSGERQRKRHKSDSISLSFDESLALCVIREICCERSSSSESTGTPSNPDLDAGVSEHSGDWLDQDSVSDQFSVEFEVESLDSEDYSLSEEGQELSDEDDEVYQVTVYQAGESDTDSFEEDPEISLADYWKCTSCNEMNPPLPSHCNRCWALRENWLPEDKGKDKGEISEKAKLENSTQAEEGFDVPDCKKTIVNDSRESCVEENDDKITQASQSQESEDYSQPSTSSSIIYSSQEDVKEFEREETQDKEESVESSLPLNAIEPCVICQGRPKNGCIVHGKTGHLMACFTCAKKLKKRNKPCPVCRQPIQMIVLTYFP
Beta cell apopt – inhibitors of cytokine-induced beta cell apoptosis, primary screen, luminescence | INS-1E cytokine-induced death, ATP luminescence, 48 h; percent of positive-control rescue, neutral wells zero | protection from apoptosis, % (concentration not given with the values) | 300,000 tested, 0.8% active | AID 435005, 2010;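 active = Every replicate reaches about 75%, or at least half do and their mean reaches it too, limit read from the data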;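 note: higher means more ATP so stronger rescue from cytokine killing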
XBP1 UPR activ – activators of adaptive XBP1 UPR arm, primary screen, cell-based, CHO-XBP1 luciferase reporter, luminescence, uHTS | IRE1-XBP1 UPR activation; percent of tunicamycin response, DMSO as zero | 330,000 tested, 0.33% active | activation, % at 20 µM;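 active = versus positive control, 20 µM dose yields 30% or more activation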
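Material: CHO-XBP1 cells stably carrying IRE1-XBP1-driven luciferase reporter | Medium: F12 with 10% serum | Compound dosing: 20 µM single concentration, DMSO 1% | Incubation: Overnight seeding at 37 °C, 6 h compound treatment at 37 °C | Detection: Steady-Glo luminescence read | Read-out basis: % activation of reporter signal versus tunicamycin and DMSO controls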
UPR XBP1 confirm – IRE1-XBP1 UPR arm activators, confirmation, cell-based, CHO-XBP1 luciferase reporter, luminescence, single concentration. activation, % at 20 µM. 1,000 tested, 63% active. shares compounds with XBP1 UPR activ;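 active = reporter signal at least 30% of the positive control's activation in two or more of four replicate wells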
Of the large screens only hits and unclear results are named; the others gave an inactive call (follow-up assays come after a bar, where shown). Only some compounds are listed: those with a hit (about 5% of all), similar ones and a draw of the others.

COc1cc2c(cc1OC)[C@@H](NC(=O)c1ccc(C(F)(F)F)cc1)[C@H](OCc1ccccc1)C2	XBP1 UPR activ 36.3 (no result: CSC inhib, T cruzi repl, Beta cell apopt) | UPR XBP1 confirm inactive
Cc1cc(C)c2c(c1)/C(=N\N=c1\sc3ccccc3n1C)C(=O)N2	XBP1 UPR activ 30 | UPR XBP1 confirm inactive
CCCCCCCCCCCCN1[C@@H](CC(=O)O)c2cc(F)ccc2S1(=O)=O	none
CC(C)C(=O)N(c1cc2sc(=O)oc2c2ccccc12)S(=O)(=O)c1cccs1	XBP1 UPR activ 48.0 (no result: CSC inhib, T cruzi repl) | UPR XBP1 confirm 49.0
CCCCn1c(=O)[nH]c(=O)c2c1nc(-c1ccc(C)c([N+](=O)[O-])c1)n2CC	none
CCOc1cc(/C=C(\C#N)c2[nH]nc(N)c2C#N)ccc1O	XBP1 UPR activ 32 | UPR XBP1 confirm 51
CC(=O)Nc1sc(C)c(C)c1C(=O)OCC(=O)Nc1cccc(C)c1	XBP1 UPR activ 37.4 (no result: T cruzi repl) | UPR XBP1 confirm inactive
CC(C)CC(NS(=O)(=O)c1ccccc1)C(=O)O (stereo not drawn)	none
COc1ccc(C(=O)O)cc1S(=O)(=O)N1CCN(Cc2ccc3c(c2)OCO3)CC1	none (no result: T cruzi repl)
CC(C)C[C@H](NC(=O)c1[nH]cnc1C(=O)Nc1ccc(CNC(=O)OC(C)(C)C)cc1)C(=O)OCc1ccccc1	none
CC1CC(C)(C)OC(C[N+]2(C)CCCCC2)O1 (stereo not drawn)	none
O=C(NC1CCCCCC1)c1c2c(nc3ccccc13)CCN(Cc1ccccc1)C2	none
COc1ccc2[nH]c3nc(SCc4nnc(-c5ccc(C)cc5)o4)nnc3c2c1	XBP1 UPR activ 71.5 | UPR XBP1 confirm 189.9
Cc1ccc(-c2csc(/C(C#N)=C/Nc3ccc4c(c3)OCCO4)n2)cc1	XBP1 UPR activ 32.8 | UPR XBP1 confirm inactive
Cc1ccc(Nc2nc3ccc(Cl)cc3n3cnnc23)cc1F	XBP1 UPR activ 32 | UPR XBP1 confirm 48
c1ccc(C2NCCn3cccc32)cc1 (stereo not drawn)	XBP1 UPR activ 49.1 | UPR XBP1 confirm inactive
Cc1cc(C)c2nc(N3C(=O)C(O)=C(C(=O)c4ccco4)C3c3cccc(O)c3)sc2c1 (stereo not drawn)	none (no result: T cruzi repl)
Cc1cc(N2CCN(c3nc(-c4ccc([N+](=O)[O-])cc4)cs3)CC2)c2ccccc2n1	XBP1 UPR activ 68 | UPR XBP1 confirm 39
CNc1nc(Nc2ccc([N+](=O)[O-])cc2)nc(OCC(F)(F)F)n1	XBP1 UPR activ 122 (no result: Beta cell apopt) | UPR XBP1 confirm inactive
O=C(Oc1ccc2c(c1)OCC2=O)c1ccccc1	XBP1 UPR activ 37 | UPR XBP1 confirm inactive
C=CCn1c(SCC(=O)Nc2sccc2C(N)=O)nc2ccc(Cl)cc2c1=O	none
COc1ccc(CN2CCn3nc(C(=O)NC4CC4)cc3C2=O)cc1	none
COc1ccccc1NC(=O)c1cc2c(CO)cnc(C)c2oc1=Nc1ccccc1	XBP1 UPR activ 500.9 | UPR XBP1 confirm 167.5
COCCOC(=O)c1c(C)oc2ccc(OC(=O)c3ccc4c(c3)OCO4)cc12	XBP1 UPR activ 76.2 | UPR XBP1 confirm inactive
COc1ccc(/C=N\NC(=O)c2cc(O)c(O)c(O)c2)cc1COc1ccc(C(=O)OCC(C)C)cc1	XBP1 UPR activ 40.7 | UPR XBP1 confirm inactive
N#C/C(=C(/O)c1ccco1)c1nc2ccccc2s1	none
COC(c1ccccc1)(c1ccccc1)C(Oc1nccc(C)n1)C(=O)O (stereo not drawn)	XBP1 UPR activ 137 | UPR XBP1 confirm inactive
CCOc1ccc(NC(=O)CSc2nnc(C3CC3)n2C)cc1S(=O)(=O)N1CCCCC1	none (no result: T cruzi repl)
O=C(NCCCN1CCOCC1)c1ccc2c(=O)n(Cc3ccc(Cl)cc3)c(=S)[nH]c2c1	none (no result: Beta cell apopt)
O=S(=O)(c1ccc2nc(-c3ccccc3)[nH]c2c1)N1CCN(c2ccc(Cl)cc2)CC1	XBP1 UPR activ 90 | UPR XBP1 confirm 115
CC1(C)CC(=O)C=C(c2cccc3c2sc2ccccc23)C1	none (no result: T cruzi repl)
CCOC(=O)c1ccc(-c2ccc(-c3cc(=O)oc4cc(OC)c(OC)c(OC)c34)cc2)cc1	none (no result: CSC inhib, T cruzi repl, Beta cell apopt)
O=C(NC(=Nc1nc2ccccc2o1)NC(=O)c1ccccc1)c1ccccc1	XBP1 UPR activ 31.9 | UPR XBP1 confirm inactive
COc1ccc(OC)c(-c2cc(C3CCN(c4ncccc4[N+](=O)[O-])CC3)[nH]n2)c1	none (no result: CSC inhib)
CC(C)Cc1ccc(C(C)NC(=O)Cc2ccc(S(=O)(=O)N3CCOCC3)s2)cc1 (stereo not drawn)	none
C=CCN(CC=C)C(=O)CN1C(=O)NC(Cc2c[nH]c3ccccc23)C1=O (stereo not drawn)	none
Cn1c2ccccc2c2cc(/C=N/NC(=O)c3ccc(N)cc3)ccc21	none
COc1ccc(-n2ncc3c2CC(C)(C)CC3NC(=O)c2c(C)cc(=O)oc2C)cc1 (stereo not drawn)	none
CCOc1ncccc1C(=O)OCc1csc(CC(=O)Nc2ccccc2C)n1	none (no result: CSC inhib, T cruzi repl, Beta cell apopt)
CCn1c(/C=C/c2ccc(O)c(O)c2)nc2ccccc2c1=O	XBP1 UPR activ 37.2 | UPR XBP1 confirm inactive
CCOc1ccc(OCC)c(NC(=O)CCNS(=O)(=O)c2cc(Br)cnc2N)c1	none
O=C(COC(=O)COc1ccc(Cl)cc1)NC1CCCCCC1	none (no result: CSC inhib, T cruzi repl, Beta cell apopt)
Cn1c(-c2ccccc2)c(/C=N/NC(=O)c2ccc(O)cc2)c2ccccc21	XBP1 UPR activ 35 | UPR XBP1 confirm 63
Cc1cccc(N2CCN(C(=O)COc3ccc4c(c3)CCC4)CC2C)c1 (stereo not drawn)	none (no result: CSC inhib, T cruzi repl, Beta cell apopt)
O=C(NCc1ccccc1)NC(=O)c1ccccc1F	none
Nc1nc(Nc2cccc(F)c2)nc2ccccc12	XBP1 UPR activ 40.1 | UPR XBP1 confirm 41.8
Cc1ccc2nc(N(CCCN(C)C)C(=O)c3ccc4ncsc4c3)sc2c1	none
Cc1ccc(Cn2c(SCC(=O)Nc3cc(C)on3)nc3ccccc3c2=O)cc1	XBP1 UPR activ 52 | UPR XBP1 confirm 48
Cc1ccc2c(=O)[nH]c(Nc3nc(C)cc(-c4ccccc4)n3)nc2c1	XBP1 UPR activ 33 | UPR XBP1 confirm 43
O=C(COC(=O)c1ccc2[nH]c3c(c2c1)CCCC3)Nc1ccccc1Cl	XBP1 UPR activ 52.4 | UPR XBP1 confirm 65.6
O=C(NCC1CCCN(Cc2cccc(OCCO)c2)C1)c1ccc(F)cc1 (stereo not drawn)	none

Source: PubChem
